Screening results: PubChem, several laboratories
UCH37 DUB inh: human UCH37 deubiquitinating enzyme inhibition | purified proteasome/UCH37, Ub-AMC cleavage fluorescence | 0.33% of 330,000 active | inhibition, % (no concentration beside the values) | Q9Y5K5;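 active = mean inhibition over replicate wells above about 20%, limit read from the data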;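 note: 0% = compound-free wells with enzyme and 100% = wells lacking proteasome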
Target sequence (Q9Y5K5 whole entry, looked up): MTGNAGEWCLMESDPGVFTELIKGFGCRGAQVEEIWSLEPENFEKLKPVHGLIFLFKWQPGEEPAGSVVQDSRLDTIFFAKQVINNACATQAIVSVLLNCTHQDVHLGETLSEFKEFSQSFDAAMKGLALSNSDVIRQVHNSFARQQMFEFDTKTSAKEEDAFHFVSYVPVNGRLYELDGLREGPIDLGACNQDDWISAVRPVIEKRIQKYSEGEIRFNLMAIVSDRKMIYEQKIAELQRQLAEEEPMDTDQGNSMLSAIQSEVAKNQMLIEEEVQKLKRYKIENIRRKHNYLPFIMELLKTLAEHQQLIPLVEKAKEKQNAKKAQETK
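System: Proteasome-associated human UCH37 deubiquitinase; Input: 0.15 nM proteasome in added enzyme buffer; Also added: Ub-AMC substrate from 1 µM stock; Incubation: 30 min compound-proteasome preincubation then 25 min substrate reaction, room temperature; Detection: fluorescence, ex 355 nm, em 460 nm; Read-out: % inhibition of Ub-AMC cleavage fluorescence; Benchmarks: no-proteasome and no-compound wells.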
Neddyl block: blocks human cullin neddylation; P61081+Q13564; TR-FRET cullin neddylation, biochemical; inhibition, % at 25 µM; 0.58% of 360,000 active; in the data active = inhibition above about 36%
SUMO HTRF inh: SUMOylation inhibition; 0.36% of 290,000 active; P63279; HTRF SUMOylation assay, SAE1/SAE2 + UBC9, in vitro; AID 2006; inhibition, % at 35 µM; in the data active = inhibition above about 50%, passing the limit was not always enough
Target sequence (P63279 whole entry, looked up): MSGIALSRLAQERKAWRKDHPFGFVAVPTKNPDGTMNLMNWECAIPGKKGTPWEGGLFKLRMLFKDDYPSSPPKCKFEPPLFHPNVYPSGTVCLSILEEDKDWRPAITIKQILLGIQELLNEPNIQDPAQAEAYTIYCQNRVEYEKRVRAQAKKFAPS
CTSL1 counter: cathepsin L1 inhibition, PFM18AAP counter-screen. 0.49% of 300,000 active. inhibition, % at 5.96 µM. AID 1906. recombinant F. hepatica cathepsin L1, Z-Leu-Arg-MCA fluorescence;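 active = inhibition above the mean of all tested compounds plus 3 SD, set per screening campaign, cut at about 17% in these data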;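 note: 0% = plate median of test compound wells and 100% = 1 µM Z-Phe-Ala-diazomethylketone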
Numbers without * were called inactive; i = inactive; nt = no result shown. Only some compounds are listed: those with a hit (about 1.4% of all), similar ones and a draw of the others.

SMILES | UCH37 DUB inh | Neddyl block | SUMO HTRF inh | CTSL1 counter
Cc1ccccc1C(=O)N1CCN(c2ccc(N3CCOCC3)nn2)CC1 | -159 | 60* | nt | -1
CCN(CC)c1ccc(S(=O)(=O)N2CCOCC2)cc1NC(=O)COC(=O)/C=C/c1ccccc1 | 5 | 7 | nt | nt
CNC(=O)C1CC(=O)N/C(=N/N=C(C)c2cccs2)S1 (stereo not given) | 16 | nt | nt | nt
CC(=O)NN=C(c1ccccc1)C(O)c1ccccc1 (stereo not given) | 2 | nt | nt | nt
CCOC(=O)C1(N(CC)CC)Sc2cc(C)ccc2NC1=O (stereo not given) | 2 | -7 | 2 | 5
Cc1cccn2c(=O)c3cc(C(=O)N4COCC4(C)C)sc3nc12 | -304 | nt | 18 | -6
CC(=O)Oc1ccc2cc(-c3nc4ccccc4n3C)c(=O)oc2c1 | i | 30 | 56* | -7
Cc1cccc(NC(=O)CCC(=O)NN=Cc2ccc(O)cc2O)c1 | -11 | nt | nt | nt
O=[N+]([O-])c1ccc(Nc2ccccc2)c2nonc12 | nt | -40 | 12 | 9
NC(=NS(=O)(=O)c1ccccc1)c1cccc([N+](=O)[O-])c1 | 2 | nt | nt | nt
Cc1c(NC(=O)C2CC(c3cccc(Br)c3)=NO2)c(=O)n(-c2ccccc2)n1C (stereo not given) | 0 | -3 | 9 | 17*
CC(C)CC(NC(=O)C1CCC(C)CC1)C(=O)NCCN1CCOCC1 (stereo not given) | 3 | 8 | 2 | 60*
C=CCNC(=S)N=c1scc(C)n1C | 7 | nt | nt | nt
NC(=S)N/N=C/c1c[nH]c2ccccc12 | nt | -5 | 18 | 102*
Cc1ccc(NC2=C(Cl)C(=O)OC2OC(=O)c2ccco2)c(C)c1 (stereo not given) | nt | 0 | nt | 48*
Nc1c(S(=O)(=O)c2ccccc2)c2nc3ccccc3nc2n1CCN1CCOCC1 | -217 | nt | 12 | 2
Cc1c(C(c2cccc([N+](=O)[O-])c2O)c2c(C)n(C)n(-c3ccccc3)c2=O)c(=O)n(-c2ccccc2)n1C | 8 | -21 | -4 | -1
C=C(C)C1CC=C(C)C(=NNc2ccccc2[N+](=O)[O-])C1 (stereo not given) | 5 | nt | nt | nt
O=C1NC(=S)S/C1=C\c1cc2ccccc2nc1N1CCCCC1 | 8 | -18 | 55* | 1
C=CCNc1nc(-c2ccc([N+](=O)[O-])cc2)cs1 | 2 | -36 | -11 | 1
CC(C)(C)Nc1nc(SCc2ccccc2)nc(N2CCOCC2)n1 | 4 | 6 | -1 | 19*
Cc1nn(-c2ccccc2)c(N2CCCC2)c1/C=C1\N=C(c2ccccc2)OC1=O | 3 | 2 | -10 | 56*
CCOP(=O)(OCC)C(=NOC(=O)c1ccc(Cl)cc1Cl)C(N)=O | 6 | nt | nt | nt
O=C(c1coc(=O)c(Br)c1)N1CCC(C(O)(c2ccccc2)c2ccccc2)CC1 | -229 | 45* | 12 | 13
CCn1c(COc2ccccc2C)nnc1SCC(=O)CC(=O)Nc1ccccc1 | 3 | 15 | 10 | 25*
SMILES | UCH37 DUB inh | Neddyl block | SUMO HTRF inh | CTSL1 counter
COCCN(C(=O)CCl)C(C(=O)NC1CCCCC1)c1ccccc1C (stereo not given) | 3 | 0 | 14 | 27*
COc1cc(C(=O)NCc2cn3ccccc3n2)cc(OC)c1OC | 6 | -4 | 15 | -5
CCOC(=O)c1cc2cc3ccccc3cc2[nH]1 | -237 | 41* | 43 | 8
Fc1cccc(NC(=S)Nc2cccnc2)c1 | 0 | 1 | -3 | -3
CCOc1ccc(-c2c(C(=O)N/N=C/c3ccc(OC(C)C)cc3)nnn2-c2nonc2N)cc1 | nt | 37 | -16 | 0
Cn1cccc1C=NN1CCN(c2ccccn2)CC1 | 6 | nt | nt | nt
NC(=Nc1nc2ccccc2o1)NC(=O)c1ccc([N+](=O)[O-])cc1 | 4 | nt | nt | nt
CCC(C)=NNc1nc(-c2cc3cccc(OC)c3oc2=O)cs1 | -6 | nt | nt | nt
CN(C)S(=O)(=O)c1cccc(NC(=S)NN=Cc2ccco2)c1 | 9 | nt | nt | nt
O=C1Nc2ccccc2C1=NN=Cc1cccc(O)c1 | 7 | nt | nt | nt
N#CC1(NC(=O)COC(=O)c2cc([N+](=O)[O-])ccc2N2CCCC2)CCCCC1 | 6 | -19 | nt | 18*
Cc1ccsc1C=NNC(=O)Cn1cnc2ccccc21 | 6 | nt | nt | nt
O=C(c1cccc(Br)c1)N1CCCc2ccccc21 | nt | 7 | 6 | -2
CCN(CC)c1ccc(C(=O)c2ccccc2C(=O)O)c(O)c1 | 20* | -10 | 7 | 5
C=CCN(C(=O)CSC1=NC(=O)CN1C(C)=O)c1nc(C)c(-c2ccccc2)s1 | 2 | 3 | -7 | 19*
CC(C)(C)C1CCC(=NNC(=S)Nc2cccnc2)CC1 (stereo not given) | 1 | -9 | -53 | 19*
Cc1ccc2c(Cl)cc(Cl)c(OCC(=O)NCc3ccco3)c2n1 | nt | nt | 54* | nt
O=S(=O)(O)c1cc(O)c2ccc(Nc3ccccc3)cc2c1 | -32 | 54* | nt | nt
COC(=O)c1ccc2c(=O)n(Cc3ccco3)c(SCC(=O)Nc3cc(C)on3)nc2c1 | -1 | -24 | 25 | 7
COc1cc(C=NNc2nnc3c(n2)[nH]c2ccccc23)ccc1O | 7 | nt | nt | nt
NC(=O)CC(NC(=O)Cc1cccc2ccccc12)c1ccc(NCCc2ccc(F)cc2)c([N+](=O)[O-])c1 (stereo not given) | 4 | -41 | 49 | -1
COc1ccc(CCn2c(N)c(C(=O)NCc3ccco3)c3nc4ccccc4nc32)cc1 | -283 | nt | 100* | -2
CC(CC(=O)N1CCN(C=O)CC1)=NNC(=O)c1cc2ccccc2cc1O | -4 | nt | nt | nt
COc1cc(CO)cc(-c2cc(CO)cc(OC)c2OC)c1OC | 26* | -2 | -7 | -2
Cc1nn(-c2ccccc2)c(C)c1C=NNC(=O)CSc1nnc(SCc2ccccc2Cl)s1 | 6 | nt | nt | nt
SMILES | UCH37 DUB inh | Neddyl block | SUMO HTRF inh | CTSL1 counter
CCN1CCc2c(C#N)c(N3CCCCC3)nc(N3CCOCC3)c2C1 | -91 | nt | 0 | 18*
O=C(NN=Cc1ccc(Cl)cc1)C1=NOC2COC3(CCN(c4ccc([N+](=O)[O-])cc4)CC3)OCC12 (stereo not given) | 8 | nt | nt | nt
C/C(O)=C/c1nc2ccccc2oc1=O | 3 | nt | nt | nt
COc1cc(S(=O)(=O)N2CCOCC2)ccc1NC(=O)CSc1nnc(N)s1 | 30* | 7 | 5 | -1
O=C(NN=Cc1ccc([N+](=O)[O-])cc1)c1ccc2nc[nH]c2c1 | 8 | nt | nt | nt
Cc1cccc(C(=O)NN=Cc2ccc[nH]2)c1 | 7 | nt | nt | nt
O=S(=O)(c1ccc2nc(-c3ccco3)c(-c3ccco3)nc2c1)N1CCOCC1 | -110 | -5 | 84* | 6
O=C(c1ccc2nc(-c3ccco3)c(-c3ccco3)nc2c1)N1CCN(c2ccccc2)CC1 | -14 | 23 | 73* | 3
COc1ccc(C=NNC(=O)C(O)(c2ccccc2)c2ccccc2)cc1OC | 6 | nt | nt | nt
COc1ccc(C)cc1NC(=O)c1cc2ccccc2o1 | -4 | 14 | 12 | 33*
